Screens as filed in PubChem.
NR2E3 ag-1: activates human NR2E3 receptor; CHO-S Gal4-NCOR/VP16-NR2E3 two-hybrid, luciferase; inhibition of corepressor binding, % at 3.98 µM; 360,000 compounds, 0.35% hits;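 active = inhibition above the mean of all tested compounds plus 3 SD, cut at about 70% in these data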;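 also: 0% = DMSO with NR2E3 transfected cells and 100% = cells lacking NR2E3 construct; higher means lower luciferase signal from less NR2E3 corepressor binding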
Target sequence (Q9Y5X4 whole entry, looked up, the tested form may be a part): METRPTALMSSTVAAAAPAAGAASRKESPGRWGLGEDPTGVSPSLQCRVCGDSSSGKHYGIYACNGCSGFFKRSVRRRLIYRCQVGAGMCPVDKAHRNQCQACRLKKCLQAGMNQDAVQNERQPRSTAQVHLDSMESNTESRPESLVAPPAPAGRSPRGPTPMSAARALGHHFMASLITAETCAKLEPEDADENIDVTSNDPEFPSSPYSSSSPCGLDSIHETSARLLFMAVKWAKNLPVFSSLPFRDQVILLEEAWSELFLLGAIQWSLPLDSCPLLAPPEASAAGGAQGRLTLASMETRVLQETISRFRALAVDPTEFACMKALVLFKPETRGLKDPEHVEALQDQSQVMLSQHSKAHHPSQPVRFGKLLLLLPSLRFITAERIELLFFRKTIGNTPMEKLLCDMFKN
Gli-Sufu antag: Gli-Sufu pathway antagonism. Sufu-KO-LIGHT fibroblasts, Gli luciferase reporter luminescence. inhibition, % at 5 µM. 340,000 compounds, 0.74% hits;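 active = inhibition above about 55%, limit read from the data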;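 also: 0% = DMSO-treated cells and 100% = wells with medium but no cells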
697 NFkB inh: lowers PMA/ionomycin-induced NF-kB signal in 697 B cells | inhibition, % at 4 µM | 330,000 compounds, 0.33% hits | 697 B-cell NF-kB luciferase reporter, 16 h; in the data active = inhibition above about 35%
GalR3 antagonist: human GalR3 antagonism. O60755. 360,000 compounds, 0.44% hits. HEK293 GalR3-CNG cAMP membrane potential fluorescence; galR3 body fused to GalR1 C-terminus. inhibition, % at 3 µM. AID 651719;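 active = inhibition above the screen-wide average plus 3 SD, cut at about 13% in these data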;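 also: forskolin and galanin both at EC90 stimulate the cells; cAMP rise reported by CNG channel membrane potential dye signal; 0% = forskolin plus galanin with DMSO and 100% = forskolin alone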
Target sequence (O60755 1-299 limits assumed): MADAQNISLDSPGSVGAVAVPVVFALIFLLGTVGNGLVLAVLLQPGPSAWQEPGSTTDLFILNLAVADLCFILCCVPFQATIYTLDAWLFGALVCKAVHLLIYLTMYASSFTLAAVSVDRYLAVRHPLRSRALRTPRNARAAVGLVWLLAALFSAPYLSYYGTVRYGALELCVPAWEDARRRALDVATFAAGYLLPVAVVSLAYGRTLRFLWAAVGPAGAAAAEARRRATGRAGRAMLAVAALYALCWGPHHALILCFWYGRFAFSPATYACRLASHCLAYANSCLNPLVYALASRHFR
NR2E3 ag-2: activates human photoreceptor nuclear receptor NR2E3; Q9Y5X4; GST-NR2E3/biotin-RetCOR TR-FRET, 1536-well; inhibition of corepressor binding, % at 4.78 µM; 320,000 compounds, 0.12% hits; AID 2300;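 active = percent inhibition above the cutoff of mean plus 3 SD of all tested compounds, set per screening campaign, cut at about 20% in these data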;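 also: 0% = DMSO wells and 100% = biotin wells as full block of FRET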
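System: GST-tagged NR2E3 plus biotinylated RetCOR corepressor; Buffer or medium: pH 7.5 Tris-based buffer; Probe or stimulus: RetCOR corepressor, biotinylated, 7 nM; Doses: compound at 4.8 µM, single dose; Schedule: 5 h incubation at 4 °C; Technique: time-resolved FRET; Evaluation: percent inhibition of TR-FRET ratio; Replication: one well per compound, singlicate testing.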
Jurkat NFkB inh: lowers PMA/ionomycin-induced NF-kB signal in Jurkat cells. PMA/ionomycin-induced NF-kB luciferase reporter, luminescence. inhibition, % at 4 µM. 330,000 compounds, 0.53% hits; in the data active = inhibition above about 50%
NR2E3 ag confirm: NR2E3 agonism confirmed in two-hybrid assay; shares compounds with NR2E3 ag-1; CHO-S mammalian two-hybrid NR2E3-NCOR, luciferase luminescence; inhibition, % at 3.98 µM; 2,300 compounds, 51% hits; AID 624378;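 active = average inhibition above a cutoff equal to the mean inhibition of all tested compounds plus one SD, cut at about 70% in these data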;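 also: 0% = DMSO in NR2E3 cells and 100% = DMSO in cells lacking NR2E3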
GAL4-VP16 luc: counter-screen for NR2E3 agonists: GAL4-VP16 reporter inhibitors | 2,300 compounds, 29% hits | AID 624379 | shares compounds with NR2E3 ag-1 | inhibition, % at 3.98 µM | CHO-S GAL4-VP16 luciferase reporter, luminescence;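 active = mean inhibition above a cutoff equal to the average over all tested compounds plus one standard deviation, cut at about 70% in these data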;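 also: luciferase from a UAS reporter driven by GAL4-VP16 transactivation; 0% = DMSO with VP16-transfected cells and 100% = DMSO with cells lacking VP16; higher means less reporter light so more repression of VP16 activity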
Numbers without * were called inactive; x = not tested or not shown. Most compounds without a hit are left out; they make up all but 1.8% or so of the library.

SMILES | NR2E3 ag-1 | Gli-Sufu antag | 697 NFkB inh | GalR3 antagonist | NR2E3 ag-2 | Jurkat NFkB inh | NR2E3 ag confirm | GAL4-VP16 luc
CC(=O)N1CCc2cc(S(=O)(=O)N3CCc4ccccc4C3)ccc21 | 17.0 | 17.0 | -26.1 | 1.9 | 2.1 | 21.0 | x | x
CC(=O)N1c2ccc(S(=O)(=O)N3CCC(C(=O)Nc4cccc(Cl)c4)CC3)cc2CC1C (stereo not drawn) | 78.0* | 73.0* | -11.3 | -3.1 | 2.5 | 29.6 | 74.0* | 52.4
O=C1NC(=O)C(=Cc2ccc(Cl)cc2Cl)S1 | 62.2 | -71.3 | x | -3.2 | x | x | 90.6* | -4.3
COC(=O)C1=C(C)N(Cc2cccc(C(F)(F)F)c2)C(=NCc2ccc3c(c2)OCO3)NC1c1ccccc1C(F)(F)F (stereo not drawn) | x | x | x | -6.8 | x | x | x | x
O=C(N[C@H](C(=O)N1CCC[C@H]1C(=O)NCc1ccccc1)C1CCCCC1)c1ccccc1 | x | x | x | -2.3 | x | x | x | x
O=C(CSc1nc2ccccc2s1)Nc1ccc(N2CCOCC2)c(Cl)c1 | -12.5 | 18.8 | -9.6 | 0.4 | -0.8 | -7.8 | x | x
Cc1cc(C)nc(-n2nc(C)cc2Nc2ccccc2)n1 | 111.5* | 1.5 | -46.2 | -2.5 | -2.7 | -9.4 | 11.8 | 5.7
Cc1ccc(C(=O)OCC(=O)c2cc(C)n(CC3CCCO3)c2C)cc1 (stereo not drawn) | -26.3 | -2.6 | -15.9 | -5.8 | -2.8 | -54.9 | x | x
Cc1ccc(-n2c(-c3ccc(Br)cc3)c[n+]3c2CCc2ccc4cccnc4c2-3)cc1 | 83.1* | 87.1* | x | -1.9 | -6.5 | x | 98.7* | 72.0*
O=c1cc(C(F)(F)F)[nH]c2ccc(C(F)(F)F)cc12 | 93.1* | 9.0 | -143.9 | -2.9 | -1.9 | 3.5 | 100.8* | 90.7*
O=NN(CC(=O)NNc1ccccc1)CC(=O)NNc1ccccc1 | 73.4* | x | x | -5.5 | x | x | 73.8* | -2.1
COc1cc2c(OC(C)=O)c3c(c(-c4ccc5c(c4)OCO5)c2cc1OC)C(=O)OC3 | 81.0* | 40.0 | -58.4 | -6.5 | 1.6 | 6.6 | 98.4* | 31.0
COc1ccc(CNC(=O)c2cccc(S(=O)(=O)N3CCCCC3)c2)cc1OC | 55.4 | 9.3 | -16.7 | 5.8 | 2.7 | 21.1 | 58.7 | 57.0
C=CC[N+]1(CC#Cc2ccccc2)CCCC1 | 1.6 | 24.2 | -4.9 | -1.8 | 3.4 | -3.4 | x | x
COc1cnc(-c2ccccn2)nc1NC(C)C | 67.8 | 41.9 | -5.2 | -3.4 | -1.5 | 12.4 | 38.2 | -23.2
CCOC(=O)CNC(=O)c1ccccc1 | 5.3 | -21.4 | 17.1 | -3.9 | 2.3 | -4.9 | x | x
C[C@@H]1CCCCO[C@@H](CN(C)CC2CCCCC2)[C@@H](C)CN([C@H](C)CO)C(=O)c2cc(NC(=O)Nc3ccc4c(c3)OCO4)ccc2O1 | x | x | x | -7.0 | x | x | x | x
Cc1ccc(CNc2nc(C)nc3sc4c(c23)CCC4)cc1 | 67.1 | 39.1 | -15.4 | -8.4 | 0.1 | 27.1 | 59.8 | 53.4
COc1cnc(-c2ccccn2)nc1Sc1cccc(Cl)c1 | 52.4 | -0.8 | -30.1 | -5.1 | 0.4 | -10.3 | 62.6 | 4.6
O=c1c(Cl)c(N2CCN(c3ccc(F)cc3)CC2)cnn1C12CC3CC(CC(C3)C1)C2 | 64.2 | 17.0 | -57.4 | -3.1 | 0.7 | -13.2 | 71.0* | 21.6
COC(=O)C1=C(C)N(Cc2ccccc2C(F)(F)F)C(=NCc2ccc(C(F)(F)F)cc2)NC1CCc1ccccc1 (stereo not drawn) | x | x | x | -6.2 | x | x | x | x
Cc1csc2c(N3CCN(C(=O)c4ccc(C(C)(C)C)cc4)CC3)ncnc12 | 76.8* | 8.4 | -14.1 | -6.3 | -4.3 | 6.2 | 96.6* | 83.9*
N#C/C(=N\Nc1cccc(C(F)(F)F)c1)C(=O)c1ccsc1 | 80.0* | 31.2 | -50.2 | -2.6 | -1.9 | -14.9 | 98.5* | 59.3
Nc1ccn([C@@H]2O[C@H](C(=O)N3CCN(C(=O)N4CCCCC4)CC3)[C@@H](O)[C@H]2O)c(=O)n1 | x | x | x | -7.2 | x | x | x | x
COc1ccccc1Sc1nc(-c2ccccn2)ncc1OC | 78.0* | 5.6 | -20.0 | -1.5 | -3.5 | 0.8 | 44.8 | -0.9
SMILES | NR2E3 ag-1 | Gli-Sufu antag | 697 NFkB inh | GalR3 antagonist | NR2E3 ag-2 | Jurkat NFkB inh | NR2E3 ag confirm | GAL4-VP16 luc
CC[C@H](CO)Nc1nc(Nc2cccc(Cl)c2)c2ncn(C(C)C)c2n1 | 92.0* | 44.8 | -54.2 | -5.2 | 2.6 | 1.4 | 73.9* | 65.8
CC(C)Cn1c(N)c(C(=O)COC(=O)c2ccc3c(c2)OCCO3)c(=O)n(C)c1=O | 18.2 | 15.2 | -27.6 | -3.8 | 1.5 | 5.3 | x | x
N#Cc1c(Cl)nsc1NC(=O)c1ccccc1 | 84.6* | 30.5 | -27.5 | -3.3 | 4.4 | -15.1 | 99.0* | 88.3*
[O-][n+]1c2c(c3c4non(O)c4ccc31)CCCC2 | 69.7 | 3.4 | 6.2 | -4.7 | -3.1 | -0.8 | 64.8 | 36.0
COc1ccccc1NC(=O)CSc1nnnn1-c1ccc2c(c1)OCO2 | 68.7 | 2.5 | 10.2 | -3.0 | -1.4 | -14.8 | 64.3 | 9.4
Nc1ncn(C(=S)Nc2ccccc2)n1 | 6.0 | 0.6 | x | -3.8 | x | x | x | x
Cc1cc(C)c(C)c(S(=O)(=O)NCc2ccncc2)c1C | 69.4 | 22.0 | -20.5 | -11.1 | 4.2 | 28.0 | 46.5 | 34.2
c1ccc(-c2nc3ccccn3c2NC2CCCC2)nc1 | 60.4 | 8.1 | -15.5 | -5.7 | -2.5 | -3.7 | 8.9 | -18.7
C=CCn1c(C)cc(C(=O)COc2ccc(C)nc2[N+](=O)[O-])c1C | 71.4* | 24.1 | -2.8 | -5.3 | -0.2 | 18.7 | 71.1* | 52.9
N#Cc1ccc2nc(-c3ccc(CN4CCC(n5cc(-c6ccccc6)[nH]c5=O)CC4)cc3)c(-c3ccccc3)nc2c1 | x | x | x | -3.0 | x | x | x | x
COc1ccc(C(=O)C(=O)N2CCN(S(=O)(=O)c3cccc4c(N(C)C)cccc34)CC2)cc1OC | x | x | x | -7.5 | x | x | x | x
Cc1cc(C(=O)COC(=O)c2ccccc2O)c(C)n1Cc1cccs1 | 90.7* | 80.7* | 0.6 | -8.2 | -1.7 | 26.7 | 80.0* | 71.0*
Nc1[nH]c(C(=O)c2ccc(Br)cc2)c(-c2ccc(Br)cc2)c1C(=O)NCc1cccc2ccccc12 | x | x | x | -4.1 | x | x | x | x
Cc1ccn2c(NC3CCCC3)c(-c3ccccn3)nc2c1 | 68.7 | 12.4 | -49.3 | -1.4 | -1.0 | -18.0 | 9.5 | -42.5
Cc1ccc(NS(=O)(=O)c2ccc(C(=O)N3CCN(S(=O)(=O)c4ccccc4)CC3)cc2)cc1 | 62.0 | 22.9 | -5.3 | -1.7 | 1.9 | 12.3 | 46.8 | 22.1
Cc1nccc(-c2cccc(N/N=C(\C#N)C(=O)c3ccccc3)c2)n1 | 8.1 | 12.4 | 1.7 | -3.0 | 3.1 | -2.3 | x | x
CC(=NNC(=S)Nc1ccccc1Cl)c1ccccn1 | 85.7* | 92.5* | x | -2.6 | x | x | -38.4 | -17.4
